According to ChEMBL document CHEMBL4376840, “Application of Fluorine- and Nitrogen-Walk Approaches: Defining the Structural and Functional Diversity of 2-Phenylindole Class of Cannabinoid 1 Receptor Positive Allosteric Modulators” (J Med Chem, 2020):
Active and inactive are the calls of the source. The calls are words filed in the database; no cut-off is given here.

Key:
[1] = Half life in human liver microsomes at 1 uM up to 45 mins in presence of NADPH by LC-MS/MS analysis
Mus musculus [2] = assay: Reduction of intraocular pressure in ocular hypertensive NEE mouse harboring Sh3pxd2b deletion mutant at 0.2% administered topically to eye after 1 hr by tonometry; format: functional
Summary of the method: (§1)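 Ocular hypertensive NEE mice (1 bp deletion in Sh3pxd2b) received topical 0.2% compound alone. IOP change from baseline (time 0) was measured at 1, 6 and 12 h; paired t-tests.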

[3] = Half life in rat liver microsomes at 1 uM up to 45 mins in presence of NADPH by LC-MS/MS analysis
[4] = target: Cannabinoid receptor 1 (Mus musculus) (UniProt P47746); assay: Positive allosteric modulation activity at CB1 receptor in C57BL/6 mouse hippocampal neurons assessed as increase in depolarization-induced suppression of excitation at 1 uM at -70 mV holding potential by whole cell patch clamp assay
Mus musculus [5] = assay: Reduction of intraocular pressure in ocular hypertensive NEE mouse harboring Sh3pxd2b deletion mutant at 0.2% administered topically to eye after 12 hrs by tonometry; format: functional, organism-based; summary of the method: as §1
Mus musculus [6] = assay: Potentiation of […] WIN55212-2-induced reduction in intraocular pressure in ocular normotensive C57BL/6J mouse assessed as change in IOP at 0.2% administered topically to eye measured after 6 hrs by tonometry; format: functional
[7] = rat, microsomes, 1 µM
[8] = Toxicity in C57BL/6 mouse assessed as effect on hypothermia at 0.1 to 10 mg/kg, ip after 15 mins by thermometric method; format: organism-based; conditions: in vivo
Summary of the method: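 Male C57BL/6 mice were given 0.1 – 10 mg/kg compound or vehicle (1:1:18 ethanol:cremaphor:saline). Body temperature was measured at 15 min and expressed relative to vehicle (100%). n = 5–6.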

[9] = human, microsomes, 1 µM
Mus musculus [10] = assay: Antinociceptive activity in C57BL/6 mouse at 3 to 10 mg/kg, ip after 20 mins post treatment by warm water tail-flick assay; format: functional, organism-based
Mus musculus [11] = assay: Potentiation of […] WIN55212-2-induced reduction in intraocular pressure in ocular normotensive C57BL/6J mouse assessed as change in IOP at 0.2% administered topically to eye measured after 1 hr by tonometry; format: functional
Mus musculus [12] = assay: Reduction of intraocular pressure in ocular hypertensive NEE mouse harboring Sh3pxd2b deletion mutant at 0.2% administered topically to eye after 6 hrs by tonometry; format: functional; summary of the method: as §1
[13] = Toxicity in C57BL/6 mouse assessed as catalepsy at 0.1 to 10 mg/kg, ip after 5 mins by bar holding assay; format: organism-based; conditions: in vivo
Summary of the method: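 Male C57BL/6 mice were given 0.1 – 10 mg/kg compound or vehicle (1:1:18 ethanol:cremaphor:saline). Catalepsy was assessed at 5 min as % MPE with a 60 sec maximum. n = 5–6.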

[14] = buffer, pH 7.4, 2 h
Mus musculus [15] = assay: Potentiation of […] WIN55212-2-induced reduction in intraocular pressure in ocular normotensive C57BL/6J mouse assessed as change in IOP at 0.2% administered topically to eye measured after 12 hrs by tonometry; format: functional

Chain of Cannabinoid receptor 1 (Mus musculus) (P47746 whole entry): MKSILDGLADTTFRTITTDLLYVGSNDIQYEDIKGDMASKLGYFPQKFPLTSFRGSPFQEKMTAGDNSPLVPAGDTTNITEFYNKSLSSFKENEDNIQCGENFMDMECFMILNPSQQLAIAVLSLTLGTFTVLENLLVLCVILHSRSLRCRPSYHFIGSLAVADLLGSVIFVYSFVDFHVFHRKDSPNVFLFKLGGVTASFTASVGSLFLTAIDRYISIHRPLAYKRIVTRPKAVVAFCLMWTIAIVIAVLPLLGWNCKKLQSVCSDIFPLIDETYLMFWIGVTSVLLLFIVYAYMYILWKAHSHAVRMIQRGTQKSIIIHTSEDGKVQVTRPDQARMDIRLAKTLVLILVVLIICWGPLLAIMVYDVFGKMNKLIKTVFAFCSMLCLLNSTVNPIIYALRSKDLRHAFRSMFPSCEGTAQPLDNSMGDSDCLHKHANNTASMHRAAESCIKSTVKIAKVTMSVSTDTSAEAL

Which t1/2 [1] does the source give for O=[N+]([O-])CC(c1ncccc1F)c1c(-c2ccccc2)[nH]c2ccccc12 (stereo not given) here?
The t1/2 was 27.4 min.

And the Activity (Mus musculus [2])?
The Activity was 2.5 mmHg.

And the t1/2 [3]?
The t1/2 was 4.08 min.

What about the Activity [4] of the same molecule?
The Activity was “Active”.

What about the inhibition (Mus musculus [5]) of the same molecule?
The inhibition was “inactive”.

And the Activity (Mus musculus [6])?
The Activity was -0.6 mmHg.

And the CLH [7]?
Its CLH is 556 µL/min.

What about the Activity [8] of the same molecule?
Its Activity is “Non-Toxic”.

And the CLH [9]?
The CLH was 84.5 µL/min.

What about the Activity (Mus musculus [10]) of the same molecule?
The Activity was “inactive”.

And the Activity (Mus musculus [11])?
Its Activity is -0.7 mmHg.

And the Activity (Mus musculus [12])?
The Activity was 3.6 mmHg.

And the Activity [13]?
Its Activity is “Non-Toxic”.

What about the Kinetic_solubility [14] of the same molecule?
The Kinetic_solubility was 3.13 µM.

What about the Activity (Mus musculus [15]) of the same molecule?
The Activity was 0.1 mmHg.
